Measurements: ChEMBL document CHEMBL3407409, “Synthesis of diethyl 4-substituted-2,6-dimethyl-1,4-dihydropyridine-3,5-dicarboxylates as a new series of inhibitors against yeast α-glucosidase” (Eur J Med Chem, 2015)
Calls of active or inactive are those of the source. The rule behind the calls is not given here.

How the values were obtained:
3T3 = assay: Cytotoxicity against […] 3T3 cells by MTT assay; assay type: cell-based; settings: Mus musculus, NIH3T3
Outline: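 […] fibroblast 3T3 cells (2×10^5 cells/mL) grown overnight at 37 °C under CO2, then given serial dilutions (100–12.5 µg/mL) in DMEM with 5% FBS and penicillin/streptomycin. MTT (2 mg/mL in PBS) added for 4 h. Formazan dissolved in DMSO and read at 540 nm; viability taken as the OD ratio.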

Alpha-glucosidase MAL12 [1] = molecular target: T1, Alpha-glucosidase MAL12 (Saccharomyces cerevisiae S288c, UniProt P53341); assay: Inhibition of Saccharomyces cerevisiae alpha-glucosidase using p-nitrophenyl alpha-D-glucopyranoside as substrate preincubated for 15 mins measured up to 30 mins by spectrophotometry
Outline: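 Yeast enzyme 0.2 U/mL held with graded inhibitor levels for 15 min at 37 °C in 0.1 M phosphate buffer pH 6.8, DMSO 7% final; p-nitrophenyl α-D-glucopyranoside 0.7 mM final added, A400 followed up to 30 min. DMSO-only control; % inhibition = 100 − (OD test/OD control) × 100.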

Serpentes = assay: Inhibition of snake venom phosphodiesterase-1 using bis-(p-nitropheny1) phosphate as substrate preincubated for 30 mins by spectrophotometry
Outline: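 Snake venom enzyme, 0.000742 U/well final, in 33 mM Tris–HCl pH 8.8 with 30 mM Mg-acetate. Pre-incubated 30 min with test samples. Substrate bis-(p-nitrophenyl) phosphate at 0.33 mM. Rate of p-nitrophenol release (change in OD/min) followed at 410 nm, 37 °C, in microplate format. Cysteine and EDTA used as positive controls. Run in triplicate.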

[2] = molecular target: T2, Beta-glucuronidase (Homo sapiens) (UniProt P08236); assay: Inhibition of beta-glucuronidase (unknown origin) using p-nitrophenyl-beta-D-glucuronide as substrate preincubated for 30 mins by spectrophotometry
T2 sequence (whole entry): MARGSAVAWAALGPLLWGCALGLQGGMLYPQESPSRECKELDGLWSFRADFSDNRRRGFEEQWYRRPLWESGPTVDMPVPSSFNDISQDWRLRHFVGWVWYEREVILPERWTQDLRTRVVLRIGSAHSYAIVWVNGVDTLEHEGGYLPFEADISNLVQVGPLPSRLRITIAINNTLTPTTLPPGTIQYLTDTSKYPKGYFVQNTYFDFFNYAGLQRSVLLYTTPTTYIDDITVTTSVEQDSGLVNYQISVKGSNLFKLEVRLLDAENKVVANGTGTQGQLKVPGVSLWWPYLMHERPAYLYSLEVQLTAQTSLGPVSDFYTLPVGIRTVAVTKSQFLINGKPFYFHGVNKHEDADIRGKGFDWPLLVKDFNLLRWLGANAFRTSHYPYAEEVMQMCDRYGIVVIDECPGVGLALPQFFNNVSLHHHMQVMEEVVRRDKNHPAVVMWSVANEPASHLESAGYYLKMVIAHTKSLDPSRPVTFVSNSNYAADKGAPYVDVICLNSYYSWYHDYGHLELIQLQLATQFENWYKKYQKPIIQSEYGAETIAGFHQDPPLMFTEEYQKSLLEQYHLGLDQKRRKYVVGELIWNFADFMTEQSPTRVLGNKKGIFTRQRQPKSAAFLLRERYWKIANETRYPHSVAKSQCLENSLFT
Outline: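 Enzyme (1 U) in 0.1 M acetate buffer held with compound (DMSO 2% final) at 37 °C for 30 min. Then 0.4 mM p-nitrophenyl-β-D-glucuronide added and p-nitrophenol read at 405 nm. Run in triplicate.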

[3] = molecular target: Carbonic anhydrase 2 (Bos taurus) (UniProt P00921); assay: Inhibition of purified bovine erythrocyte carbonic anhydrase 2 using 4-PNA as substrate preincubated for 15 mins by spectrophotometry
Outline: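 Bovine erythrocyte CA-II (0.1 mg/mL stock) in 20 mM HEPES-Tris pH 7.4, DMSO 10% final, preincubated with compound for 15 min. Reaction started with 0.7 mM 4-nitrophenyl acetate (in ethanol). 4-Nitrophenol read at 400 nm each minute for 30 min. Triplicates at several concentrations.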

[4] = molecular target: Oligo-1,6-glucosidase IMA1 (Saccharomyces cerevisiae S288c) (UniProt P53051); assay: Ratio of acarbose IC50 to compound IC50 for Saccharomyces cerevisiae alpha-glucosidase using p-nitrophenyl alpha-D-glucopyranoside as substrate preincubated for 15 mins measured up to 30 mins by spectrophotometry
Alpha-glucosidase MAL12 [5] = molecular target: T1, Alpha-glucosidase MAL12; assay: Competitive inhibition of Saccharomyces cerevisiae alpha-glucosidase using p-nitrophenyl alpha-D-glucopyranoside as substrate preincubated for 15 mins by Lineweaver-Burk plot method
[6] = molecular target: Oligo-1,6-glucosidase IMA1 (Saccharomyces cerevisiae S288c) (UniProt P53051); assay: Non-competitive inhibition of Saccharomyces cerevisiae alpha-glucosidase using p-nitrophenyl alpha-D-glucopyranoside as substrate preincubated for 15 mins by Dixon plot method
Outline: (§1)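 Kinetics on the yeast enzyme: 1/rate plotted against 1/substrate (Lineweaver-Burk) at several inhibitor levels, e.g. 60, 70 and 80 µM, to see effects on Km and Vmax. Ki taken from a replot of Lineweaver-Burk slopes against inhibitor concentration and checked by Dixon plot (1/rate against inhibitor concentration). Points are the mean of three experiments.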

Alpha-glucosidase MAL12 [7] = molecular target: T1, Alpha-glucosidase MAL12; assay: Non-competitive inhibition of Saccharomyces cerevisiae alpha-glucosidase using p-nitrophenyl alpha-D-glucopyranoside as substrate preincubated for 15 mins by Lineweaver-Burk plot method; outline: as §1

Carbonic anhydrase 2 (Bos taurus), sequence (P00921 2-260 limits assumed): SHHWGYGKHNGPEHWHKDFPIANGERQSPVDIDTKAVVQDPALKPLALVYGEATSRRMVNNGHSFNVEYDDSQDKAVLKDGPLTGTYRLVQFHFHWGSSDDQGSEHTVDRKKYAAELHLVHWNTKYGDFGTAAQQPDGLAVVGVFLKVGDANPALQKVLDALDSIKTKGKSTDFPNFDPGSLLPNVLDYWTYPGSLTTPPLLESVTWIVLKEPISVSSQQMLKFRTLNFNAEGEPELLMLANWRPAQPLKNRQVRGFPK
Oligo-1,6-glucosidase IMA1 (Saccharomyces cerevisiae S288c), sequence (P53051 whole entry): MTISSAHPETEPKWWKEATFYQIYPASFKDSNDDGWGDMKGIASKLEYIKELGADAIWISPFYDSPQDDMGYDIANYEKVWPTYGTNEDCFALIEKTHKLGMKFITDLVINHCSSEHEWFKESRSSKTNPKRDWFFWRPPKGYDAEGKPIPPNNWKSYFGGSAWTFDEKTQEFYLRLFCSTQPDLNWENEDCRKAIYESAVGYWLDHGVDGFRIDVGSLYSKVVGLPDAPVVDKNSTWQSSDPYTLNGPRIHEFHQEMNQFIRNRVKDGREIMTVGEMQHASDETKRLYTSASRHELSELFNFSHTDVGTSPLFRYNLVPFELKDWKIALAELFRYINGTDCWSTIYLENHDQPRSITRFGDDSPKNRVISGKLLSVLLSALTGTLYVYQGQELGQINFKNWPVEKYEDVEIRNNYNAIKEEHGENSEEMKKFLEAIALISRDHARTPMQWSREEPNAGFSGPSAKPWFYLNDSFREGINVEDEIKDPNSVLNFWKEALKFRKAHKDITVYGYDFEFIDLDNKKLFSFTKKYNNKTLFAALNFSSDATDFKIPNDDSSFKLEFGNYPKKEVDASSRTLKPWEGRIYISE
T1 sequence (P53341 whole entry): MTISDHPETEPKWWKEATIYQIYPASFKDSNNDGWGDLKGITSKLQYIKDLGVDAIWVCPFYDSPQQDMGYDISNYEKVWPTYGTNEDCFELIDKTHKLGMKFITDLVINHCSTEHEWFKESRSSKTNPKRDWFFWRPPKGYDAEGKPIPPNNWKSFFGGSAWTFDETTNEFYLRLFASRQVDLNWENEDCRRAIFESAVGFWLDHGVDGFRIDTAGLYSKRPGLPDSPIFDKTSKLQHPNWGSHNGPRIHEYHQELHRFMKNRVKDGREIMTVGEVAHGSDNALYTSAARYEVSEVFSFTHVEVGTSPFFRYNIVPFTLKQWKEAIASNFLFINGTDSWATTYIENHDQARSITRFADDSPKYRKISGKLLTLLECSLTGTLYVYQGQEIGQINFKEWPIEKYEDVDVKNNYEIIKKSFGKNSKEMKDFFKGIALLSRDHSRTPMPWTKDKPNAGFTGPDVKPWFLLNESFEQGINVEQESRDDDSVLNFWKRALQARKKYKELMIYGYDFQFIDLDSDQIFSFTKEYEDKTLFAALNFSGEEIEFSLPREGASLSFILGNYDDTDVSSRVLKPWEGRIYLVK

## CCOC(=O)C1=C(C)NC(C)=C(C(=O)OCC)C1c1ccc(C)cc1
3T3
  IC50: > 30 µM
Alpha-glucosidase MAL12 [1]
  IC50: 118 µM

## CCCCC1C(C(=O)OCC)=C(C)NC(C)=C1C(=O)OCC
Alpha-glucosidase MAL12 [1]
  IC50: 122 µM

## CCOC(=O)C1=C(C)NC(C)=C(C(=O)OCC)C1c1ccc(OC)cc1
Serpentes
  inhibition: 8.1%
[2]
  inhibition: 12.4%
[3]
  inhibition: inactive
3T3
  IC50: > 30 µM
Alpha-glucosidase MAL12 [1]
  IC50: 65.1 µM

## CCOC(=O)C1=C(C)NC(C)=C(C(=O)OCC)C1c1ccc([N+](=O)[O-])cc1
Serpentes
  inhibition: 20.3%
[2]
  inhibition: 14.1%
[3]
  inhibition: 9.7%
3T3
  IC50: > 30 µM
[4]
  Ratio IC50: 18
Alpha-glucosidase MAL12 [1]
  IC50: 51 µM
Alpha-glucosidase MAL12 [5]
  Ki: 66 µM

## CCOC(=O)C1=C(C)NC(C)=C(C(=O)OCC)C1CCc1ccccc1
3T3
  IC50: 26.7 µM
Alpha-glucosidase MAL12 [1]
  IC50: 112 µM

## CCOC(=O)C1=C(C)NC(C)=C(C(=O)OCC)C1c1cccc([N+](=O)[O-])c1
[6]
  inhibition: Active
Serpentes
  inhibition: 11.4%
[2]
  inhibition: 22.3%
Alpha-glucosidase MAL12 [7]
  Ki: 25 µM
[3]
  inhibition: 11.7%
3T3
  IC50: > 30 µM
[4]
  Ratio IC50: 26
Alpha-glucosidase MAL12 [1]
  IC50: 35 µM

## CCOC(=O)C1=C(C)NC(C)=C(C(=O)OCC)C1c1ccc(OCC)cc1
3T3
  IC50: > 30 µM
Alpha-glucosidase MAL12 [1]
  IC50: 124 µM

## CCOC(=O)C1=C(C)NC(C)=C(C(=O)OCC)C1c1ccc(O)c(O)c1
3T3
  IC50: 28.6 µM
Alpha-glucosidase MAL12 [1]
  IC50: 274 µM

## CCOC(=O)C1=C(C)NC(C)=C(C(=O)OCC)C1c1ccc(SC)cc1
3T3
  IC50: > 30 µM
Alpha-glucosidase MAL12 [1]
  IC50: 97.4 µM

## CCOC(=O)C1=C(C)NC(C)=C(C(=O)OCC)C1c1ccccc1F
3T3
  IC50: > 30 µM
Alpha-glucosidase MAL12 [1]
  IC50: 60.2 µM

## CCOC(=O)C1=C(C)NC(C)=C(C(=O)OCC)C1c1ccc(Cl)cc1
3T3
  IC50: 27.9 µM
Alpha-glucosidase MAL12 [1]
  IC50: 72.4 µM

## CCOC(=O)C1=C(C)NC(C)=C(C(=O)OCC)C1c1cccs1
Serpentes
  inhibition: 8%
[2]
  inhibition: inactive
[3]
  inhibition: inactive
3T3
  IC50: > 30 µM
Alpha-glucosidase MAL12 [1]
  IC50: 74.3 µM
